This note sets out measurements from ChEMBL document CHEMBL1143805, “Synthesis and antimicrobial activities of some novel 1,2,4-triazolo[3,4-b]-1,3,4-thiadiazoles and 1,2,4-triazolo[3,4-b]-1,3,4-thiadiazines carrying thioalkyl and sulphonyl phenoxy moieties” (2007).

The test system of one assay is Escherichia coli. Briefly: Antibacterial activity against Escherichia coli ATCC 25922. The class given is functional. The note with it: for MIC: Escherichia coli, ATCC 25922. An outline of the steps:
(§1)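 MIC by serial dilution in Mueller-Hinton broth tubes, pH adjusted to 5.0 with phosphate buffer. A standardized bacterial suspension was inoculated and incubated 16-18 h at 37 °C, and MIC was read as the lowest concentration with no visible growth. Zones were also measured in agar wells on seeded plates, with compounds in DMSO and a DMSO control, triplicate plates, 37 °C for 3-4 days.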

The next assay concerns Staphylococcus aureus. Briefly: Antibacterial activity against Staphylococcus aureus ATCC 25923. Type of assay: functional. Particulars: for MIC: Staphylococcus aureus, ATCC 25923. An outline of the steps: as §1
The subject of the next assay is Pseudomonas aeruginosa. Kind of assay: Antibacterial activity against Pseudomonas aeruginosa ATCC 27853. Type of assay: functional. The note with it: for MIC: Pseudomonas aeruginosa, ATCC 27853. An outline of the steps: as §1
In a further assay the test system is Klebsiella pneumoniae. Kind of assay: Antibacterial activity against Klebsiella pneumoniae. The class given is functional. The note with it: for MIC: Klebsiella pneumoniae. An outline of the steps:
as §1

Another assay deals with Aspergillus flavus. Kind of assay: Antifungal activity against Aspergillus flavus NCIM 524. Type of assay: functional. The note with it: for MIC: Aspergillus flavus, NCIM 524. In outline:
(§2)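 Agar-well diffusion on Sabouraud agar at pH 5.7. Plates were lawned with a saline spore suspension (one loopful in 3 ml), decanted and dried 1 h at 37 °C. Compounds in DMSO went into punched wells, with a DMSO solvent control. Plates were run in triplicate and kept at 37 °C for 3-4 days, with inhibition-zone diameter as read-out.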

In a further assay the test system is Aspergillus fumigatus. Briefly: Antifungal activity against Aspergillus fumigatus NCIM 902. The class given is functional. The note with it: for MIC: Aspergillus fumigatus, NCIM 902.
The test system of a further assay is Talaromyces marneffei. Kind of assay: Antifungal activity against Penicillium marneffei. Type of assay: functional. The note with it: for MIC: Talaromyces marneffei. An outline of the steps: as §2
The test system of a further assay is Trichophyton benhamiae. Briefly: Antifungal activity against Trichophyton mentagrophytes. The class given is functional, Arthroderma benhamiae. The note with it: for MIC: Trichophyton benhamiae. An outline of the steps: as §2

SMILES strings stand for the structures. ≈ marks a conversion by molar mass, not a printed value.

What is called MIC is the lowest concentration found to suppress growth. For `CSc1ccc(OCc2nnc3n2N=C(c2ccc(O)c(C(N)=O)c2)CS3)cc1`, the “inhibition zone (IZ)” value in the assay on Escherichia coli, with Staphylococcus aureus, with Pseudomonas aeruginosa, in the assay on Klebsiella pneumoniae, in the assay with Aspergillus flavus and in the assay with Aspergillus fumigatus was <10 mm throughout. In addition, the “inhibition zone (IZ)” value in the assay with Talaromyces marneffei and in the assay with Trichophyton benhamiae was <10 mm throughout. The MIC against Escherichia coli, against Staphylococcus aureus, in the assay with Pseudomonas aeruginosa, with Klebsiella pneumoniae, against Aspergillus flavus and in the assay on Aspergillus fumigatus was 25 µg/mL (≈ 58.5 µM) throughout. For the same molecule, the MIC in the assay with Talaromyces marneffei and in the assay on Trichophyton benhamiae was 25 µg/mL (≈ 58.5 µM) throughout.
Turning to `CS(=O)(=O)c1ccc(OCc2nnc3sc(-c4ccccc4Cl)nn23)cc1`, the “inhibition zone (IZ)” value in the assay on Escherichia coli, in the assay with Staphylococcus aureus, in the assay with Pseudomonas aeruginosa, with Klebsiella pneumoniae, in the assay on Aspergillus flavus and with Aspergillus fumigatus was 11 mm each time. Besides, the entries for the “inhibition zone (IZ)” value in the assay on Talaromyces marneffei and with Trichophyton benhamiae were <10 mm and 11 mm, respectively. Moreover, the MIC in the assay on Escherichia coli, in the assay on Staphylococcus aureus, against Pseudomonas aeruginosa, in the assay with Klebsiella pneumoniae, against Aspergillus flavus and with Aspergillus fumigatus was 12.5 µg/mL (≈ 29.7 µM) in each case. Besides, the MIC in the assay on Talaromyces marneffei turned out to be 25 µg/mL (≈ 59.4 µM); in the assay on Trichophyton benhamiae it was 12.5 µg/mL (≈ 29.7 µM).
In the case of `CSc1ccc(OCc2nnc3n2N=C(c2ccc(Cl)cc2Cl)CS3)cc1`, the “inhibition zone (IZ)” value in the assay on Escherichia coli, with Staphylococcus aureus, with Pseudomonas aeruginosa, in the assay on Klebsiella pneumoniae, with Aspergillus flavus and with Aspergillus fumigatus was 16 mm in each case. In addition, the “inhibition zone (IZ)” value in the assay on Talaromyces marneffei and in the assay with Trichophyton benhamiae was 16 mm in each case. For the same molecule, the MIC in the assay with Escherichia coli, against Staphylococcus aureus, in the assay on Pseudomonas aeruginosa, against Klebsiella pneumoniae, with Aspergillus flavus and in the assay with Aspergillus fumigatus was 6.25 µg/mL (≈ 14.3 µM) throughout. For the same molecule, the MIC in the assay with Talaromyces marneffei and in the assay with Trichophyton benhamiae was 6.25 µg/mL (≈ 14.3 µM) throughout.
As for `CCSc1ccc(OCc2nnc3sc(-c4ccccc4O)nn23)cc1`, the “inhibition zone (IZ)” value with Escherichia coli, with Staphylococcus aureus, with Pseudomonas aeruginosa, with Klebsiella pneumoniae, in the assay with Aspergillus flavus and in the assay with Aspergillus fumigatus was <10 mm throughout. Also, the “inhibition zone (IZ)” value in the assay with Talaromyces marneffei and in the assay on Trichophyton benhamiae was <10 mm in each case. The MIC against Escherichia coli, against Staphylococcus aureus, with Pseudomonas aeruginosa, with Klebsiella pneumoniae, with Aspergillus flavus and with Aspergillus fumigatus was 25 µg/mL (≈ 65 µM) each time. The MIC in the assay with Talaromyces marneffei and in the assay with Trichophyton benhamiae was 25 µg/mL (≈ 65 µM) each time.
Consider `CCSc1ccc(OCc2nnc3sc(-c4ccccc4Cl)nn23)cc1`, for which the “inhibition zone (IZ)” value in the assay with Escherichia coli, in the assay on Staphylococcus aureus, in the assay on Pseudomonas aeruginosa, in the assay on Klebsiella pneumoniae, in the assay with Aspergillus flavus and in the assay on Aspergillus fumigatus was <10 mm each time. The “inhibition zone (IZ)” value in the assay on Talaromyces marneffei and in the assay with Trichophyton benhamiae was <10 mm in each case. The MIC in the assay with Escherichia coli, with Staphylococcus aureus, in the assay with Pseudomonas aeruginosa, with Klebsiella pneumoniae, against Aspergillus flavus and against Aspergillus fumigatus was 25 µg/mL (≈ 62 µM) each time. For the same molecule, the MIC in the assay with Talaromyces marneffei and against Trichophyton benhamiae was 25 µg/mL (≈ 62 µM) each time.
As to `CCSc1ccc(OCc2nnc3n2N=C(c2ccc(Cl)cc2Cl)CS3)cc1`, the “inhibition zone (IZ)” value in the assay with Escherichia coli, in the assay with Staphylococcus aureus, with Pseudomonas aeruginosa, with Klebsiella pneumoniae, in the assay on Aspergillus flavus and in the assay with Aspergillus fumigatus was <10 mm each time. The “inhibition zone (IZ)” value in the assay on Talaromyces marneffei and in the assay on Trichophyton benhamiae was <10 mm in each case. Also, the MIC in the assay on Escherichia coli, with Staphylococcus aureus, against Pseudomonas aeruginosa, in the assay on Klebsiella pneumoniae, against Aspergillus flavus and against Aspergillus fumigatus was 25 µg/mL (≈ 55.4 µM) throughout. The MIC against Talaromyces marneffei and against Trichophyton benhamiae was 25 µg/mL (≈ 55.4 µM) throughout.
Take `CS(=O)(=O)c1ccc(OCc2nnc3sc(Cc4ccccc4)nn23)cc1`: the “inhibition zone (IZ)” value with Escherichia coli, in the assay with Staphylococcus aureus, in the assay with Pseudomonas aeruginosa, in the assay with Klebsiella pneumoniae, in the assay on Aspergillus flavus and with Aspergillus fumigatus was 11 mm throughout. The “inhibition zone (IZ)” value in the assay on Talaromyces marneffei was <10 mm; in the assay on Trichophyton benhamiae, 11 mm. Moreover, the MIC against Escherichia coli, with Staphylococcus aureus, against Pseudomonas aeruginosa, with Klebsiella pneumoniae, in the assay with Aspergillus flavus and with Aspergillus fumigatus was 12.5 µg/mL (≈ 31.2 µM) throughout. Besides, the figures for the MIC against Talaromyces marneffei and with Trichophyton benhamiae were 25 µg/mL (≈ 62.4 µM) and 12.5 µg/mL (≈ 31.2 µM), respectively.
For the molecule `CS(=O)(=O)c1ccc(OCc2nnc3n2N=C(c2ccc(Cl)cc2)CS3)cc1`, the “inhibition zone (IZ)” value with Escherichia coli, in the assay with Staphylococcus aureus, in the assay on Pseudomonas aeruginosa, in the assay with Klebsiella pneumoniae, in the assay on Aspergillus flavus and in the assay with Aspergillus fumigatus was <10 mm in each case. In addition, the “inhibition zone (IZ)” value is <10 mm in the assay with Talaromyces marneffei and < 10 mm in the assay on Trichophyton benhamiae. The MIC against Escherichia coli, in the assay on Staphylococcus aureus, in the assay on Pseudomonas aeruginosa, with Klebsiella pneumoniae, against Aspergillus flavus and against Aspergillus fumigatus was 25 µg/mL (≈ 57.5 µM) in each case. In addition, the MIC against Talaromyces marneffei and against Trichophyton benhamiae was 25 µg/mL (≈ 57.5 µM) each time.
For the molecule `CCSc1ccc(OCc2nnc3n2N=C(c2ccc(Cl)cc2)CS3)cc1`, the “inhibition zone (IZ)” value in the assay with Escherichia coli, in the assay with Staphylococcus aureus, with Pseudomonas aeruginosa, in the assay on Klebsiella pneumoniae, in the assay on Aspergillus flavus and in the assay on Aspergillus fumigatus was <10 mm throughout. The “inhibition zone (IZ)” value with Talaromyces marneffei and with Trichophyton benhamiae was <10 mm throughout. Also, the MIC in the assay with Escherichia coli, with Staphylococcus aureus, with Pseudomonas aeruginosa, with Klebsiella pneumoniae, with Aspergillus flavus and against Aspergillus fumigatus was 25 µg/mL (≈ 60 µM) in each case. Further, the MIC against Talaromyces marneffei and in the assay with Trichophyton benhamiae was 25 µg/mL (≈ 60 µM) in each case.
